Results from ChEMBL document CHEMBL2417362, “Truncation of the peptide sequence in bifunctional ligands with mu and delta opioid receptor agonist and neurokinin 1 receptor antagonist activities” (Bioorg Med Chem Lett, 2013).
Active and inactive are the calls of the source. The calls are words filed in the database; no cut-off is given here. Non-standard residues stand in square brackets, D forms with d. Residues, ends and D or L forms follow the SMILES beside them. *: point of attachment. OBzl(3,5-(CF3)2) = FC(F)(F)c1cc(CO*)cc(C(F)(F)F)c1

Columns and labels:
[1] = target: Substance-P receptor (Cavia porcellus) (UniProt P30547); assay: Antagonist activity at NK1 receptor in guinea pig ileum assessed as inhibition of substance P-induced muscle contraction; assay type: tissue-based
Chain of Substance-P receptor (Cavia porcellus) (P30547 whole entry): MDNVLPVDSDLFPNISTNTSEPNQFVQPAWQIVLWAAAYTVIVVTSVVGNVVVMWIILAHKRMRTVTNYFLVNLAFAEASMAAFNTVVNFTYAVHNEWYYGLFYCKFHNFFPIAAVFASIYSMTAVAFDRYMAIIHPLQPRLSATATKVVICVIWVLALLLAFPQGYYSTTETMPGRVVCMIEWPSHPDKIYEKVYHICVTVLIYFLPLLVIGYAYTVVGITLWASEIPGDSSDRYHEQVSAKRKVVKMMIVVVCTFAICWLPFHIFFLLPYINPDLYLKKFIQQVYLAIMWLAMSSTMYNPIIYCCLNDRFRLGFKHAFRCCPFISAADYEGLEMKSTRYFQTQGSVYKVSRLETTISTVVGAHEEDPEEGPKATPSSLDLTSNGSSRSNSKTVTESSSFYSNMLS

[2] = target: Mu-type opioid receptor (Cavia porcellus) (UniProt P97266); assay: Agonist activity at mu opioid receptor in guinea pig ileum assessed as inhibition of electrically-stimulated muscle contraction at 1 uM; assay type: tissue-based
Chain of Mu-type opioid receptor (Cavia porcellus) (P97266 whole entry): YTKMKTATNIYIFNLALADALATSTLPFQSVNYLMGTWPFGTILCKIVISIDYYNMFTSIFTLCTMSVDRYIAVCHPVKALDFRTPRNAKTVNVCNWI

Substance-P receptor = Substance-P receptor (Homo sapiens, UniProt P25103); assay: Displacement of [3H]substance P from human NK1 receptor expressed in CHO cells; assay type: cell-based
Chain of Substance-P receptor (P25103 whole entry): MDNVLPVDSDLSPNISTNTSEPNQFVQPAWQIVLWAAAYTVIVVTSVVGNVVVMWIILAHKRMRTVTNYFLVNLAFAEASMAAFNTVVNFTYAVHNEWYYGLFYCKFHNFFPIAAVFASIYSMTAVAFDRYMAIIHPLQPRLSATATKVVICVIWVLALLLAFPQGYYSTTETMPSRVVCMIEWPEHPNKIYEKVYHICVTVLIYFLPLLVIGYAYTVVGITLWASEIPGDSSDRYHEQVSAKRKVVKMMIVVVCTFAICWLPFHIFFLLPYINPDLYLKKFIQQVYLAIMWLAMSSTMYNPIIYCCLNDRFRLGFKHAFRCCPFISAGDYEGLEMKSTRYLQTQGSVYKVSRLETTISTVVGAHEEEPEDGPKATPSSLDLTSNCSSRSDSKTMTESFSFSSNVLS

Rattus norvegicus [3] = assay: Antiallodynic activity in po dosed spinal nerve ligated Sprague-Dawley rat assessed as attenuation of SNL-induced tactile allodynia; assay type: functional, organism-based
How it was run: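 Spinal nerve ligated rats dosed orally; tactile (von Frey) and thermal hypersensitivity compared with vehicle.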

Rattus norvegicus [4] = assay: Antiallodynic activity in intrathecally dosed spinal nerve ligated Sprague-Dawley rat assessed as attenuation of SNL-induced tactile allodynia; assay type: functional, organism-based
How it was run: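 Spinal nerve ligated rats given intrathecal doses, expressed as µg/5 µL, with 10% DMSO/water as vehicle; tactile allodynia measured by von Frey and compared with vehicle over time.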

Rattus norvegicus [5] = assay: Antinociceptive activity in Sprague-Dawley rat assessed as […] at 10 ug/5 uL administered intrathecally; assay type: functional, organism-based
How it was run: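 Non-injured rats given intrathecal 10 µg/5 µL in 10% DMSO/90% distilled water; hind paw withdrawal latency to radiant heat (Hargreaves) read 15 min after injection and compared with vehicle.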

Row | SMILES | Ke [1] | further results
1 | CSCC[C@H](NC(=O)[C@H](Cc1ccccc1)NC(=O)CNC(=O)[C@@H](C)NC(=O)[C@@H](N)Cc1ccc(O)cc1)C(=O)NC1(C(=O)N[C@@H](CC(C)C)C(=O)N[C@@H](Cc2c[nH]c3ccccc23)C(=O)OCc2cc(C(F)(F)F)cc(C(F)(F)F)c2)CCCC1 | 2 nM | 
2 | CSCC[C@H](NC(=O)[C@H](Cc1ccccc1)NC(=O)CNC(=O)[C@@H](C)NC(=O)[C@@H](N)Cc1ccc(O)cc1)C(=O)N1CCC[C@@H]1C(=O)N[C@@H](CC(C)C)C(=O)N[C@@H](Cc1c[nH]c2ccccc12)C(=O)OCc1cc(C(F)(F)F)cc(C(F)(F)F)c1 | 29 nM | inhibition [2]: 25%
3 | CSCC[C@H](NC(=O)[C@H](Cc1ccccc1)NC(=O)CNC(=O)[C@@H](C)NC(=O)[C@@H](N)Cc1ccc(O)cc1)C(=O)NC(C)(C)C(=O)N[C@@H](CC(C)C)C(=O)N[C@@H](Cc1c[nH]c2ccccc12)C(=O)OCc1cc(C(F)(F)F)cc(C(F)(F)F)c1 | 12 nM | Ki (Substance-P receptor): 120 pM
4 | CSCC[C@H](NC(=O)[C@H](Cc1ccccc1)NC(=O)CNC(=O)[C@@H](C)NC(=O)[C@@H](N)Cc1ccc(O)cc1)C(=O)N[C@@H](C)C(=O)N[C@@H](CC(C)C)C(=O)N[C@@H](Cc1c[nH]c2ccccc12)C(=O)OCc1cc(C(F)(F)F)cc(C(F)(F)F)c1 (H-Y[dA]GFMALW-{OBzl(3,5-(CF3)2)}) | 380 nM | 
5 | C[C@@H](NC(=O)[C@@H](N)Cc1ccc(O)cc1)C(=O)NCC(=O)N[C@@H](Cc1ccccc1)C(=O)NCC(=O)N[C@@H](Cc1c[nH]c2ccccc12)C(=O)OCc1cc(C(F)(F)F)cc(C(F)(F)F)c1 (H-Y[dA]GFGW-{OBzl(3,5-(CF3)2)}) | 59 nM | Activity (Rattus norvegicus [3]): inactive; Activity (Rattus norvegicus [4]): Dose-dependent effect; Activity (Rattus norvegicus [5]): Active
6 | CC(C)C[C@H](NC(=O)[C@H](Cc1ccccc1)NC(=O)CNC(=O)[C@@H](C)NC(=O)[C@@H](N)Cc1ccc(O)cc1)C(=O)N[C@@H](Cc1c[nH]c2ccccc12)C(=O)OCc1cc(C(F)(F)F)cc(C(F)(F)F)c1 (H-Y[dA]GFLW-{OBzl(3,5-(CF3)2)}) | 2 nM | 
7 | C[C@@H](NC(=O)[C@@H](N)Cc1ccc(O)cc1)C(=O)NCC(=O)N[C@@H](Cc1ccccc1)C(=O)N1CCCC1C(=O)N[C@@H](Cc1c[nH]c2ccccc12)C(=O)OCc1cc(C(F)(F)F)cc(C(F)(F)F)c1 (single isomer, unassigned) | 1.8 nM | 
